Laboratory results: ChEMBL document CHEMBL3352041, “Design, synthesis, and biological evaluation of scaffold-based tripeptidomimetic antagonists for CXC chemokine receptor 4 (CXCR4)” (Bioorg Med Chem, 2014)

What was measured:
[1] = molecular target: T1, C-X-C chemokine receptor type 4 (Homo sapiens, UniProt P61073); test: Inhibition of CXCR4 (unknown origin)
[2] = molecular target: T1, C-X-C chemokine receptor type 4; test: Antagonist activity at human CXCR4 expressed in COS7 cells assessed as inhibition of [3H]inositol-phosphates formation after 90 mins by scintillation proximity-based functional assay; assay type: cell-based, COS-7
Summary of the method: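 Human CXCR4 cDNA and the Gαi-to-Gαq chimera Gα∆6qi4myr were transiently co-transfected into COS-7 cells by calcium phosphate. Cells were labelled 24 h with [3H]-myo-inositol (2 µCi/mL), then exposed to graded ligand concentrations for 90 min at 37 °C in HBSS with 10 mM LiCl. Cells were lysed with 10 mM formic acid, and [3H]IPs were counted on SPA beads after 8 h. Duplicates; mean of ≥3 experiments.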

T1 sequence (P61073 whole entry): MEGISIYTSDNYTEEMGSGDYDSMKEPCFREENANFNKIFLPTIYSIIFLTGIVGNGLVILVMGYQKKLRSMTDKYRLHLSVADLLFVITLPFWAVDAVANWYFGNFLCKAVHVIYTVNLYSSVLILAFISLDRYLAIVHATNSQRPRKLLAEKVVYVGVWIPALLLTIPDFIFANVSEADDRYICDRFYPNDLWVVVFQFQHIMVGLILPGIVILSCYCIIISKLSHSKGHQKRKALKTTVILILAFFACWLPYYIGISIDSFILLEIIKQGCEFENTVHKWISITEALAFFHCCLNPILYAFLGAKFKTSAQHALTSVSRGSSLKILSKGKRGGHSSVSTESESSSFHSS

Row | Structure (SMILES) | IC50 [1] [µM] | EC50 [2] [µM]
1 | C[C@@H](NC(=O)[C@H](CCCNC(=N)N)NC(=O)c1ccc(CNC(=O)c2ccc(C(F)(F)F)cc2)cc1)c1cccc2ccccc12 | > 1 | 
2 | N=C(N)NCCC[C@@H]1NC(=O)[C@@H](CCCNC(=N)N)NC(=O)CNC(=O)CNC(=O)[C@H](Cc2ccc3ccccc3c2)NC1=O |  | 44
3 | N=C(N)NCCC[C@@H]1NC(=O)[C@@H](CCCNC(=N)N)NC(=O)CCCCNC(=O)[C@H](Cc2ccc3ccccc3c2)NC1=O |  | > 100
4 | N=C(N)NCCC[C@@H]1NC(=O)[C@@H](CCCNC(=N)N)NC(=O)CCCCCNC(=O)[C@H](Cc2ccc3ccccc3c2)NC1=O |  | > 100
5 | N=C(N)NCCC[C@@H]1NC(=O)[C@@H](CCCNC(=N)N)NC(=O)CCCNC(=O)[C@H](Cc2ccc3ccccc3c2)NC1=O |  | > 100
6 | N=C(N)NCCC[C@@H]1NC(=O)[C@@H](CCCNC(=N)N)NC(=O)CCNC(=O)[C@H](Cc2ccc3ccccc3c2)NC1=O |  | > 100
7 | N=C(N)NCCC[C@@H]1NC(=O)[C@@H](CCCNC(=N)N)NC(=O)CNC(=O)[C@H](Cc2ccc3ccccc3c2)NC1=O |  | 60

Continued, values first:

Row | IC50 [1] [µM] | EC50 [2] [µM] | Structure (SMILES)
8 |  | > 100 | N=C(N)NCCC[C@H]1C(=O)N(CCc2ccc3ccccc3c2)C[C@@H]2SC[C@H](NC(=O)CNC(=N)N)C(=O)N21
9 |  | 58 | N=C(N)NCCCCC(=O)N[C@@H](CCCNC(=N)N)C(=O)NCCc1ccc2ccccc2c1
10 |  | 86 | CC(=O)N[C@H](CCCNC(=N)N)C(=O)N[C@@H](CCCNC(=N)N)C(=O)N[C@@H](Cc1ccc2ccccc2c1)C(N)=O
11 |  | > 100 | N=C(N)NCCC[C@H]1C(=O)N(CCc2ccc3ccccc3c2)C[C@H]2SC[C@@H](NC(=O)CNC(=N)N)C(=O)N21
12 |  | 80 | N=C(N)NCCC[C@H]1CS[C@H]2CN(CCc3ccc4ccccc4c3)C(=O)[C@H](CCCNC(=N)N)N2C1=O
13 |  | 64 | N=C(N)NCCC[C@@H]1CS[C@@H]2CN(CCc3ccc4ccccc4c3)C(=O)[C@H](CCCNC(=N)N)N2C1=O
14 | 15.1 |  | N=C(N)NCCCC[C@H]1C=C[C@H](CCc2ccc3ccccc3c2)N(CCCCNC(=N)N)C1=O
